Assay results as given in ChEMBL document CHEMBL1135165, “Pyrrolidine-5,5-trans-lactams as novel mechanism-based inhibitors of human cytomegalovirus protease. Part 3: potency and plasma stability” (Bioorg Med Chem Lett, 2002).

What was measured:
[1] = target: T1, Capsid scaffolding protein (Human cytomegalovirus (strain AD169) (HHV-5) (Human herpesvirus 5), UniProt P16753); assay: Tested in vitro for inhibitory activity against Protease; design: species or system Human betaherpesvirus 5
T1 sequence (P16753 whole entry): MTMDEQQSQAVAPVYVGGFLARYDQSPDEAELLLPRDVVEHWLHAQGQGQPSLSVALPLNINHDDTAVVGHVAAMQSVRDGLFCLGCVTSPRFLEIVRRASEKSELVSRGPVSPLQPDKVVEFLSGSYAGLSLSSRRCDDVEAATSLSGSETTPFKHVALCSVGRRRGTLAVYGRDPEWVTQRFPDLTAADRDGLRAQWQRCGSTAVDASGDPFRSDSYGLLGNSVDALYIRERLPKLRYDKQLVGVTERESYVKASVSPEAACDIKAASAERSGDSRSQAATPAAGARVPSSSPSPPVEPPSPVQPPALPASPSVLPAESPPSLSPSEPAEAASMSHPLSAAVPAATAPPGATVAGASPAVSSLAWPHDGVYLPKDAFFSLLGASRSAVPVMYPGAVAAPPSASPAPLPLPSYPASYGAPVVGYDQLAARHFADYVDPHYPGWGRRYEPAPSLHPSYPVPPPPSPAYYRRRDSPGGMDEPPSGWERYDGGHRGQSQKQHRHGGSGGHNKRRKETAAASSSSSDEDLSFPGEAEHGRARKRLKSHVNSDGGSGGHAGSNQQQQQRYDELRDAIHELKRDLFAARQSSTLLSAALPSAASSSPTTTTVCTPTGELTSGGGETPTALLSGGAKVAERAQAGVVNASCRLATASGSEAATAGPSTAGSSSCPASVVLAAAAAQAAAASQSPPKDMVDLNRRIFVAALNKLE
In short: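 Human cytomegalovirus protease inhibition was measured in a p-nitroanilide (pNA) chromogenic substrate assay. Values are reported as IC50 in μM, with Ki also given for some compounds.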

[2] = Half life in human plasma was reported; type: ADME, cell-free

CC1CC1C(=O)N1C(=O)[C@@H](C)[C@@H]2[C@@H]1CCN2C(=O)[C@@H]1CCCN1S(=O)(=O)c1cccc2c(N(C)C)cccc12 (stereo partly drawn)
IC50 [1]: 1.4 µM | half-life [2]: 2.5 h

C[C@@H]1C(=O)N(C(=O)C2C(C)(C)C2(C)C)[C@H]2CCN(C(=O)OCc3ccccc3)[C@H]12
IC50 [1]: > 500 µM | half-life [2]: 33 h

C[C@@H]1[C@H](C)[C@@H]1C(=O)N1C(=O)[C@@H](C)[C@@H]2[C@@H]1CCN2C(=O)OCc1ccccc1
IC50 [1]: 72 µM | half-life [2]: 9.8 h

COC(=O)N1C(=O)[C@@H](C)[C@@H]2[C@@H]1CCN2C(=O)OCc1ccccc1
IC50 [1]: 148 µM | half-life [2]: 0.833 h

C[C@@H]1C(=O)N(C(=O)C(C)(C)C)[C@H]2CCN(C(=O)OCc3ccccc3)[C@H]12
IC50 [1]: > 500 µM | half-life [2]: 3.7 h

C[C@@H]1C(=O)N(C(=O)C2CC2)[C@H]2CCN(C(=O)[C@@H]3CCCN3S(=O)(=O)c3cccc4c(N(C)C)cccc34)[C@H]12
half-life [2]: 5 h

CNC(=O)N1C(=O)[C@@H](C)[C@@H]2[C@@H]1CCN2C(=O)OCc1ccccc1
IC50 [1]: > 500 µM | half-life [2]: > 24 h

CC1CC1C(=O)N1C(=O)[C@@H](C)[C@@H]2[C@@H]1CCN2C(=O)OCc1ccccc1 (stereo partly drawn)
IC50 [1]: 16 µM | half-life [2]: 2.6 h

C[C@@H]1C(=O)N(S(C)(=O)=O)[C@H]2CCN(C(=O)OCc3ccccc3)[C@H]12
IC50 [1]: ~500 µM | half-life [2]: < 0.0833 h

C[C@@H]1C(=O)N(C(=O)NCc2ccccc2)[C@H]2CCN(C(=O)[C@@H]3CCCN3S(=O)(=O)c3cccc4c(N(C)C)cccc34)[C@H]12
IC50 [1]: 6.6 µM | half-life [2]: > 33 h

C[C@@H]1C(=O)N(C(=O)C2CC2)[C@H]2CCN(C(=O)OCc3ccccc3)[C@H]12
IC50 [1]: 9 µM | half-life [2]: 1.4 h

C[C@@H]1C(=O)N(c2nccs2)[C@H]2CCN(C(=O)[C@@H]3CCCN3S(=O)(=O)c3cccc4c(N(C)C)cccc34)[C@H]12
IC50 [1]: 2.1 µM | half-life [2]: > 50 h

CC(=O)N1C(=O)[C@@H](C)[C@@H]2[C@@H]1CCN2C(=O)OCc1ccccc1
half-life [2]: 0.9 h

C[C@@H]1C(=O)N(C(=O)NCc2ccccc2)[C@H]2CCN(C(=O)OCc3ccccc3)[C@H]12
IC50 [1]: 250 µM | half-life [2]: 12 h

CC(=O)N1C(=O)C(C)(C)[C@@H]2[C@@H]1CCN2C(=O)OCc1ccccc1
IC50 [1]: > 500 µM | half-life [2]: 6.5 h

C[C@@H]1C(=O)N(C(=O)C2C(C)(C)C2(C)C)[C@H]2CCN(C(=O)[C@@H]3CCCN3S(=O)(=O)c3cccc4c(N(C)C)cccc34)[C@H]12
IC50 [1]: > 100 µM | half-life [2]: > 24 h

CNC(=O)N1C(=O)[C@@H](C)[C@@H]2[C@@H]1CCN2C(=O)[C@@H]1CCCN1S(=O)(=O)c1cccc2c(N(C)C)cccc12
IC50 [1]: 22 µM | half-life [2]: 12 h

COP(=O)(OC)N1C(=O)[C@@H](C)[C@@H]2[C@@H]1CCN2C(=O)OCc1ccccc1
IC50 [1]: > 500 µM | half-life [2]: > 24 h

C[C@@H]1C(=O)N(c2ccc([N+](=O)[O-])cc2)[C@H]2CCN(C(=O)[C@@H]3CCCN3S(=O)(=O)c3cccc4c(N(C)C)cccc34)[C@H]12
IC50 [1]: 41 µM

C[C@@H]1C(=O)N(c2nccs2)[C@H]2CCN(C(=O)OCc3ccccc3)[C@H]12
IC50 [1]: ~500 µM | half-life [2]: 44 h

C[C@@H]1C(=O)N(c2ccc([N+](=O)[O-])cc2)[C@H]2CCN(C(=O)OCc3ccccc3)[C@H]12
IC50 [1]: ~500 µM | half-life [2]: 40 h

C[C@@H]1[C@H](C)[C@@H]1C(=O)N1C(=O)[C@@H](C)[C@@H]2[C@@H]1CCN2C(=O)[C@@H]1CCCN1S(=O)(=O)c1cccc2c(N(C)C)cccc12
IC50 [1]: 5.1 µM | half-life [2]: 20 h

C[C@@H]1C(=O)N(c2ccc([N+](=O)[O-])cc2[N+](=O)[O-])[C@H]2CCN(C(=O)OCc3ccccc3)[C@H]12
IC50 [1]: ~500 µM | half-life [2]: > 24 h
